Data published in publication PMC8710994 (Redox Biology, 2021).
Each block holds one compound with its values, some of them ahead of it.

Key:
[1] = system: APAP-induced acute liver injury; assay: APAP-induced acute liver injury in mice; type: in vivo, C57BL/6 male mice
[2] = MTT cytotoxicity assay, LO2; type: cell-based, human; conditions: human, LO2 cells
Keap1–Nrf2 interaction [3] = target: T1, Keap1–Nrf2 interaction (Homo sapiens, UniProt Q14145); assay: Fluorescence polarization; conditions: read-out: Keap1–Nrf2 binding inhibition IC50; FP assay
T1 sequence (Q14145 whole entry): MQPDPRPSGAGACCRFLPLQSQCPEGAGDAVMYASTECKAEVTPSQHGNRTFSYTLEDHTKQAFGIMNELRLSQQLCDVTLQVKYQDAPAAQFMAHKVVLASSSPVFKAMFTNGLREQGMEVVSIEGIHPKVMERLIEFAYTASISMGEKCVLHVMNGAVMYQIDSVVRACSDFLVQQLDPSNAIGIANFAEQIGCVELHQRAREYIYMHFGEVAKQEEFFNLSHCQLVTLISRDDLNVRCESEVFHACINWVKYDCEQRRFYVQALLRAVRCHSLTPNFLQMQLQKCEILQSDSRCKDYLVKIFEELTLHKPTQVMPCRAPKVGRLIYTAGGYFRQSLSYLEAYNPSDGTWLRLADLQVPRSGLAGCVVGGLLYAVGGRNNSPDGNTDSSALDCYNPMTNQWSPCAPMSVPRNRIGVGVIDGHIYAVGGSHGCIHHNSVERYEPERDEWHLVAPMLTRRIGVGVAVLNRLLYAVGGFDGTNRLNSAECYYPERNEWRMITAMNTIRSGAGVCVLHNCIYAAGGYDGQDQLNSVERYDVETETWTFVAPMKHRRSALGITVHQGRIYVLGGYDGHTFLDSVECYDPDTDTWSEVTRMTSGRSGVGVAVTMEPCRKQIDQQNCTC

Keap1 and Nrf2 binding = Keap1 and Nrf2 binding (Homo sapiens, UniProt Q14145); assay: Competitive assay; conditions: competitive inhibitor, double-reciprocal plot
Keap1 and Nrf2 binding, sequence (Q14145 whole entry): as above
Method in brief: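 Fluorescence polarisation kit assay. Diluted Keap1 ([…]) was combined with Nrf2 peptide (1 μM stock), BSA and test compound in kit buffer. The mix was incubated 0.5 h at ambient temperature and read at excitation 485 nm, emission 535 nm. For the competitive format, wells held […] Nrf2 with test compound at several concentrations.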

Keap1 [4] = target: T2, Keap1 (Homo sapiens, UniProt Q14145); assay: Isothermal titration calorimetry with recombinant Keap1; type: binding
T2 sequence (Q14145 whole entry): as above
Method in brief: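 Human His6-Keap1 was expressed in E. coli BL21(DE3) (1 mM IPTG, 37 °C, 4 h) and purified on a His column. Protein and test compound were dialysed into 20 mM Bis-Tris, 150 mM NaCl, 2 mM DTT. Compound (200 μM) was titrated into protein (20 μM) in 19 × 2 μL injections, 150 s apart, at 25 °C and 750 rpm. Control titrations were included; data were fitted with a composite model.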

Nrf2 [5] = target: T3, Nrf2 (Homo sapiens, UniProt Q16236); assay: Isothermal titration calorimetry with recombinant Nrf2; type: binding; conditions: 200 μM of 1 titrated into Nrf2 (20 μM)
T3 sequence (Q16236 1-605): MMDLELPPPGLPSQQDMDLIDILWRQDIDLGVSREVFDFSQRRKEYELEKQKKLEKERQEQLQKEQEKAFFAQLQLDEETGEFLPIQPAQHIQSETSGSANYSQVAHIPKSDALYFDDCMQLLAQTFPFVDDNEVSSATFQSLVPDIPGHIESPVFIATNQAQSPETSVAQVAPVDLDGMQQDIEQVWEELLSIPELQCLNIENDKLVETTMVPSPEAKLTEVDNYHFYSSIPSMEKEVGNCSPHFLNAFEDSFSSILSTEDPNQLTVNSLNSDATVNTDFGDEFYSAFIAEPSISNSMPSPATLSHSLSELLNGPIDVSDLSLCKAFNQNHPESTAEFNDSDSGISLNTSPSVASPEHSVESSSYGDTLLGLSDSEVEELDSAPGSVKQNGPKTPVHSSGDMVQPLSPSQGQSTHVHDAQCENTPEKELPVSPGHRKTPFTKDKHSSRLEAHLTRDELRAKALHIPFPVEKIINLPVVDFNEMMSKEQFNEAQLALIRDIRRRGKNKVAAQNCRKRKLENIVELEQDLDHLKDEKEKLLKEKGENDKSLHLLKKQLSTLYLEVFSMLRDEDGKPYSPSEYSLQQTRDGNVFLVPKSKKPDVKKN

Keap1 [6] = target: T2, Keap1; assay: Cellular thermal shift assay; type: cell-based; conditions: 1 at 5.0 μM, LO2 cell lysates
Method in brief: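 LO2 lysate from 2 × 10^6 cells was diluted in PBS and split into equal aliquots. Aliquots were treated with test compound (5.0 μM) or DMSO for 30 min at room temperature, then heated individually across a temperature series. They were centrifuged, and supernatants were run on SDS-PAGE and immunoblotted for Keap1.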

Nrf2 [7] = target: T3, Nrf2; assay: Cellular thermal shift assay; type: cell-based; conditions: 1 at 5.0 μM, LO2 cell lysates
[8] = Stability by UV-Vis and 1H NMR over 7 days; type: physicochemical; conditions: 4:1 acetonitrile/aqueous medium, seven days
LO2 cells [9] = assay: Cellular uptake in LO2 cells by ICP-MS; type: in vitro ADME, human; conditions: 5 μM
Method in brief: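 LO2 cells were incubated with test compound at 5 μM for varying times. Iridium was then quantified by ICP-MS in whole cells and in separated nuclear and cytoplasmic fractions. Three independent experiments were run, shown as mean ± standard deviation; one-way ANOVA with Tukey's test.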

Keap1–Nrf2 interaction [10] = target: T1, Keap1–Nrf2 interaction; assay: Co-immunoprecipitation of Keap1 and Nrf2 in LO2 cells; type: cell-based; conditions: 5.0 μM, 8 h
Nrf2 [11] = assay: Nrf2 nuclear translocation in LO2 cells; type: cell-based, human; conditions: after 1 h
LO2 cells [12] = assay: ROS detection; type: cell-based, human; conditions: 5 μM, 8 h
Method in brief: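 LO2 cells were treated with H2O2 (800 μM, 3 h) and test compound (5 μM, 8 h). Cells were labelled with 5 μM H2DCF-DA in serum-free DMEM at 37 °C for 30 min, washed, and imaged by confocal microscopy at excitation 488 nm, emission 525 nm.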

proteasome = assay: Proteasome activity fluorometric assay kit; type: cell-based, human; conditions: 5 μM, 8 h
Method in brief: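 LO2 cells were treated 8 h with test compound (5 μM). Proteasome activity was then measured with a commercial fluorometric kit, with MG132 as positive control.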

LO2 cells [13] = assay: Mitochondrial membrane potential by rhodamine 123 staining in LO2 cells; type: cell-based, human; conditions: 5 μM, 8 h
Method in brief: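 LO2 cells were attached overnight, then treated 8 h with test compound (5 μM). CCCP (10 μM, 1 h) was the positive control. Cells were stained with rhodamine 123 (5 μg/mL, 30 min) for fluorescence microscopy. For quantitation, washed cells at 1.0 × 10^5 cells/mL were stained at 37 °C in the dark for 30 min and read by spectrofluorometer at excitation 505 nm, emission 534 nm.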

HO-1 and NQO1 = HO-1 and NQO1 levels in LO2 cells by Western blotting; type: cell-based, human
LO2 cells [14] = assay: MTT cytotoxicity assay, LO2; type: cell-based, human; conditions: read-out: cytotoxicity IC50; LO2, MTT, 48 h
LO2 cells [15] = assay: Cytoprotection against APAP-induced cytotoxicity in LO2 cells; type: cell-based, human
[16] = Pharmacokinetic profile in mouse plasma by ICP-MS; type: in vivo; conditions: mice
Method in brief: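 After an overnight fast, C57BL/6J mice received test compound at 5.0 mg kg−1 i.p. Blood was collected into EDTA-2Na at 0, 0.5, 1, 2, 6, 12, 24 and 48 h. Plasma iridium was quantified by ICP-MS, n = 4, shown as mean ± SD.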

mice = assay: Toxicity evaluation and organ distribution in mice; type: in vivo
Method in brief: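 Mice received test compound at 2.5 or 5.0 mg kg−1 i.p.; body and organ weights were recorded after 6 h. Organ index = organ wet weight/body weight × 100%; the figure legend reports indexes at 12 h, n = 5. About 100 mg tissue was ground in liquid nitrogen, nitric-acid digested, and analysed for iridium by ICP-MS. Organs were fixed 24 h, sectioned at 4 μm, and H&E stained.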

[17] = 1 at 5.0 mg kg−1, 6 h after APAP challenge

Compound: CC(=O)Nc1ccc(O)cc1 [APAP, Acetaminophen, reference compound]
serum ALT, maximum level ([1]; 12 h after APAP challenge): 3334.98 U/L | serum AST, maximum level ([1]; 12 h after APAP challenge): 2002.31 U/L | serum ALT ([1]; 48 h after APAP challenge): 608.41 U/L | serum AST ([1]; 48 h after APAP challenge): 488.20 U/L | increase in serum ALT compared with the control group ([1]; APAP 400 mg kg−1): 188 fold | increase in serum AST compared with the control group ([1]; APAP 400 mg kg−1): 216 fold | percentage of necrotic liver areas ([1]; APAP 400 mg kg−1 i.p. alone (model group)): 21.01%

Compound: Clc1cc(-c2ccccc2)nc2ccccc12 [Ligand 7, 4-chloro-2-phenylquinoline]
IC50 at 48 h [2]: > 100 µM

Compound: Cc1ccc2ccc3ccc(C)nc3c2n1 [Ligand 8, 2,9-dimethyl-1,10-phenanthroline]
IC50 at 48 h [2]: > 100 µM

IC50 (Keap1–Nrf2 interaction [3]): 1090 nM | Ki (Keap1 and Nrf2 binding): 1030 nM | -TΔS (ITC) (Keap1 [4]; Keap1): -1.64 kcal/mol | stoichiometry N (ITC) (Keap1 [4]; Keap1): 0.962 ± 0.026 | ΔG (ITC) (Keap1 [4]; Keap1): -8.39 kcal/mol | ΔH (ITC) (Keap1 [4]; Keap1): -6.75 kcal/mol | Kd (Keap1 [4]; read-out: Kd (ITC), 200 μM of 1 titrated into Keap1 (20 μM), 25 °C): 710 ± 790 nM | binding to Nrf2 by ITC (Nrf2 [5]): no binding was observed | shift of Keap1 melting curve (Keap1 [6]): ca. 6 °C | shift of Nrf2 melting curve (Nrf2 [7]): no significant shift | stability [8]: good stability | cellular permeability (iridium levels in nucleus and cytoplasm) (LO2 cells [9]): good cellular permeability | elimination half-life ([16]; 5 mg kg−1 i.p.): 12 h | maximum mean peak area in plasma (Cmax) ([16]; 5.0 mg kg−1 i.p.): 13.70 µg/mL | Cmax ([16]; read-out: maximum mean peak area in plasma (Cmax), 5.0 mg kg−1 i.p.): 13.4 µM
Compound: [Ir (clpq)2 (2,9-dmphen)](PF6) [Complex 1]
Nrf2 co-precipitated with Keap1 (Keap1–Nrf2 interaction [10]): reduction of Nrf2 co-precipitated with Keap1 | Nrf2 accumulation in the nucleus (Nrf2 [11]): induced Nrf2 accumulation in the nucleus | effect on ROS elevation (LO2 cells [12]): no significant effect | effect on proteasomal inhibition (proteasome): no significant effect | effect on mitochondrial dysfunction (LO2 cells [13]): no significant effect | levels of HO-1 and NQO1 (HO-1 and NQO1; 6 h treatment): increased | increase of HO-1 and NQO1 levels in Keap1 knockdown cells versus control cells (HO-1 and NQO1; Keap1 siRNA): less effective | increase of HO-1 and NQO1 levels after Nrf2 knockdown (HO-1 and NQO1; Nrf2 siRNA): muted | IC50 (LO2 cells [14]): 48 µM | cell viability of LO2 cells after treatment with APAP (LO2 cells [15]): dose-dependent restoration of cell viability | reductions of AST levels ([1]; 1 (5 mg/kg), time intervals 6, 12, 24 and 48 h after APAP): 32.29–53.62% | decrease of serum ALT [1, 17]: 23.5% | decrease of serum AST [1, 17]: 25.2% | percentage of necrotic liver areas ([1]; APAP 400 mg kg−1 + 1 at 2.5 mg kg−1 i.p. once daily for five days): 16.04% | percentage of necrotic liver areas ([1]; APAP 400 mg kg−1 + 1 at 5.0 mg kg−1 i.p. once daily for five days): 8.99% | Nrf2 levels in the nucleus (liver) in comparison to the APAP group ([1]; mice, APAP + 1): significantly increased | protein expression of Keap1 (liver) ([1]; mice, APAP + 1): remained basal | organ damage (organ morphology, organ index, H&E) (mice; 5.0 mg kg−1 i.p., 6, 12 and 24 h): did not cause organ damage | concentration in various organs (ICP-MS) (mice; i.p., 6 h): mainly concentrated in the liver and kidney
